# Screening results as filed in PubChem.
# An excerpt weighted towards active compounds, which were near 1.5% of everything screened.
# PPC-1+TRAIL kill: compounds killing PPC-1 cancer cells with TRAIL present, primary screen, TRAIL potentiator project, ATPLite luminescence, uHTS | cell killing (% activity), % at 4 µM or 5 µM | 0.41% of 220,000 active | PPC-1 cells + TRAIL, ATPLite viability luminescence;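 active means cell killing above 50% in the first pass at 4 µM, then a duplicate retest at 5 µM averaging 50% or more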;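 further: plate controls were cells with TRAIL plus DMSO for no effect and medium-only wells lacking cells for full effect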
# FLuc inhib CS: firefly luciferase enzyme inhibitors, primary screen, artefact control for luciferase-based inhibitor screens, biochemical, luminescence, ATPLite. 10 min. inhibition, % at 10 µM. 1.5% of 200,000 active;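 active means inhibition above about 50% when tested at 10 µM, limit read from the data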
# Target sequence (P08659 whole entry, looked up): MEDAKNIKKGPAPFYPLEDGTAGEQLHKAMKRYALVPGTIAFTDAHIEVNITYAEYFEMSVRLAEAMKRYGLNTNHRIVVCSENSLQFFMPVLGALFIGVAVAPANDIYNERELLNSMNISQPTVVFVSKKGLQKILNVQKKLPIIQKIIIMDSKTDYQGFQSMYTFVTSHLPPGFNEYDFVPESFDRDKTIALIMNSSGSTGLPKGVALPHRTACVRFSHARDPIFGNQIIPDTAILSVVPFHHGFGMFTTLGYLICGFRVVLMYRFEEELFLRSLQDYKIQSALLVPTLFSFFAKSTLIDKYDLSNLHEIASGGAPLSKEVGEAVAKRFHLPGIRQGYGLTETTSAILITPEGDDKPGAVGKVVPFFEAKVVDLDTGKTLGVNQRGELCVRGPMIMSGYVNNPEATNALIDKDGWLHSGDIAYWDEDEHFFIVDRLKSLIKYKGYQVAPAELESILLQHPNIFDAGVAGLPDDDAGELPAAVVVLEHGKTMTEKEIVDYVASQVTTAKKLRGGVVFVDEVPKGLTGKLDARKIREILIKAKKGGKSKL
# C8 TRAIL sens: viability loss with TRAIL in NB7+C8 cells, primary screen, TRAIL sensitizer project, cell-based, ATPlite luminescence; 1% of 360,000 active; AID 624354, 2012; inhibition (viability loss, TRAIL sensitization), % at 10 µM;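 active means compounds causing at least 50% loss of cell viability in the single-dose screen, relative to plate controls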
# FLuc act counter: FLuc activators, initial screening, artefact control for FLuc-dependent activation tests, biochemical, ATPlite luminescence; 200,000 tested, under 10 active; activation factor at 10 µM; ATPlite luciferase biochemical, 10 min; 0 = ATP-free wells, 1 = DMSO control; Luciferin 4-monooxygenase (Photinus pyralis), P08659;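 active means luciferase activation factor, scaled between plate controls, of at least 2 with compound at 10 µM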
#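 Assay system – cell-free luciferase reagent · Medium – PBS-based ATP solution · Dosing – test compounds dosed from 2 mM stocks in 100% DMSO · Timing – 10 min, room temperature · Technique – light output (luminescence) · Measure – luminescence gain marking luciferase activators · Controls – No-ATP low control, compound-free enzyme-plus-ATP high control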
# PPC1 cytotox: cytotoxicity in PPC-1 cells, confirmation, cytotoxicity control for TRAIL apoptosis potentiator project, cell-based, ATP content luminescence; shares compounds with PPC-1+TRAIL kill; PPC-1 viability, ATPlite luminescence, overnight; cytotoxicity, % at 5 µM; 50% of 1,200 active; AID 1447, 2008;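 active means reconfirmed compounds whose average cytotoxicity reaches 50% or more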;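 further: 0% = DMSO-treated cells and 100% = wells holding medium but no cells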
# Active calls of the source: *; x = no result given.
SMILES,PPC-1+TRAIL kill,FLuc inhib CS,C8 TRAIL sens,FLuc act counter,PPC1 cytotox
C[C@H](CO)N1C[C@H](C)[C@H](CN(C)S(=O)(=O)c2cccc(C#N)c2)OCc2cnnn2CCCC1=O,x,x,-1.8,x,x
CC(=O)Nc1ccc(C(=O)Nc2ccc3c(c2)OCCO3)cc1,x,x,17.6,x,x
Cc1ccc(S(=O)(=O)N2C[C@@H]3CCCC[C@@H]3[C@@H](C)[C@H]2c2cn(Cc3ccccc3)c3ncccc23)cc1,x,x,2.8,x,x
COc1cccc2c1C(=O)c1c(O)c3c(c(O)c1C2=O)C[C@@](O)(C(=O)CO)C[C@@H]3OC1CC(N)C(O)C(C)O1 (stereo partly specified),x,x,44.9,x,x
CCc1ccc(NC(=S)Nc2cccc3cnccc23)cc1,-2.6,1.8,7.1,1,-5.7
Cc1nc(-c2ccc(NC(=O)c3ccccc3)cc2)cs1,64.3*,87.7*,75.9*,0.1,61.3*
O=C(Nc1cccnc1)c1ccc(-c2cc(Cl)ccc2Cl)o1,3.2,5.8,-4.6,0.9,x
COc1ccc(C2N(C(=O)c3ccccc3)CCN2C(=O)c2ccccc2)cc1,7.5,-5.6,5.6,1.1,15.6
C/C(=N\NC(=O)COc1ccc(C(C)(C)C)cc1)c1cc2ccccc2o1,76.8*,93.9*,84.2*,0.1,76.7*
Cc1ccc(S(=O)(=O)N2CCC(C(N)=O)CC2)cc1[N+](=O)[O-],x,x,-0.6,x,x
Cc1sc2nc(C)n(/N=C/N(C)C)c(=O)c2c1C,8.5,x,-16.2,x,x
COc1ccc(/C=N/Nc2nc(Nc3ccccc3)nc(N3CCCC3)n2)cc1,4.3,22.6,10.1,0.8,x
CCSc1nnc(NC(=O)CSc2nc3c(cc2C#N)CCCC3)s1,30.8,8.8,38.9,0.9,x
COc1ccc2sc(NC(=O)c3ccco3)nc2c1,53.0*,88.3*,68.2*,0.1,59.3*
CN(C)c1ccc(/C=N/NC(=O)c2ccn(C)n2)cc1,38.6,x,48.6,x,26.1
Cc1ccc(/C=N/Nc2nnc(Cl)c3ccccc23)cc1,78.2*,93.8*,85.8*,0.1,77.9*
c1ccc(CSCc2cn3ccccc3n2)cc1,-3.6,2.6,2.9,1,-6.2
CCCc1ccc(-c2cc(C(=O)N/N=C/c3ccc([N+](=O)[O-])o3)c3ccccc3n2)cc1,76.7*,93.5*,86.2*,0.1,76.2*
N#CC1=C(N)Oc2n[nH]c(-c3cccs3)c2C1c1ccoc1 (stereo unspecified),-18.4,-7.9,-11.8,1.1,-42.4
c1ccc(-n2ncc3c(N4CCCCC4)ncnc32)cc1,80.0*,89.3*,86.0*,0.1,78.7*
COc1ccc(CNc2ncc(-c3cccc([N+](=O)[O-])c3)n2C)c(OC)c1OC,x,x,5.8,x,x
O=S1(=O)c2cccc3cccc(c23)N1Cc1nnc(-c2ccccc2Br)o1,5.0,-3.4,24.1,1,x
COc1ccc(N(C(C)C(=O)NC2CCCCCC2)S(C)(=O)=O)cc1 (stereo unspecified),0.4,-8.1,4.4,1.1,-1.1
Cc1ccc(NC(=S)N2CCCCC2)cc1C,-2.2,x,-3.1,x,x
COc1cc(/C=C2\CCc3c2nc2ccccc2c3C(=O)O)cc(OC)c1OC,51.8*,x,57.3*,x,53.8*
SMILES,PPC-1+TRAIL kill,FLuc inhib CS,C8 TRAIL sens,FLuc act counter,PPC1 cytotox
O=C(CCc1nnc2ccc(N3CCC4(CC3)OCCO4)nn12)NCc1ccccc1Cl,x,x,-11.3,x,x
CCN(C(=O)CSc1nnnn1C)C1CCS(=O)(=O)C1 (stereo unspecified),x,x,-4.0,x,x
Cc1cc(C(=O)Nc2ccc3c(c2)OCCO3)co1,44.0,75.2*,47.6,0.2,40.2
CSc1nc(C)cc(SCC(=O)Nc2ccccc2)n1,-8.4,2.8,-1.8,1,-14.0
Cc1cc(Cl)n2nc(C)c(-c3ccc(Cl)cc3)c2n1,54.4*,-3.8,40.7,1,34.5
CN1C/C(=C/c2ccncc2)C(=O)/C(=C/c2ccncc2)C1,x,x,12.4,x,x
Cc1ccc(C(=O)Nc2ccc(-c3csc(C)n3)cc2)cc1,11.4,24.2,11.4,0.8,x
CCCCOc1ccc(C(=O)NCC(=O)N2CCN(C/C=C/c3ccccc3)CC2)cc1,x,x,5.8,x,x
C=CCOc1ccc(C2=NOC(C(=O)Nc3ccc4c(c3)OCCO4)C2)cc1OC (stereo unspecified),x,x,-28.6,x,x
O=C(CSc1nnc(NC(=O)c2ccc3c(c2)OCO3)s1)NCc1ccco1,80.2*,91.0*,81.7*,0.1,79.5*
O=C1NC[C@H](CCCCN2CCN(CCc3ccccc3)C(=O)C2=O)N(CCC2CCCCC2)C1=O,x,x,-1.0,x,x
CC1(C)CC(=O)C=C(NNC(=O)c2ccccc2O)C1,78.7*,91.1*,71.4*,0.1,74.9*
CN1CCN(S(=O)(=O)c2cccc(C#N)c2)C(c2ccccc2)C1 (stereo unspecified),x,x,-5.0,x,x
CCCCCCN1CCN(C2CN(Cc3cn(Cc4cccc(C(F)(F)F)c4)nn3)S(=O)(=O)C2)CC1 (stereo unspecified),x,x,1.5,x,x
c1ccc(-c2cn3c4c(sc3n2)CCCC4)cc1,82.0*,94.9*,84.6*,0.1,83.0*
Cc1ccc(NC(=O)c2csc(-c3ccccc3)c2C)cc1,79.8*,85.3*,81.0*,0.1,82.0*
O=C(O)c1cc(Cl)ccc1NC(=O)C1CCCO1 (stereo unspecified),13.9,-0.5,5.7,1,-10.0
NNc1cc(C(=O)O)ccc1Cl,4.8,x,-10.6,x,x
COc1cccc(S(=O)(=O)N(C)C[C@H]2OCc3cnnn3CCCC(=O)N([C@@H](C)CO)C[C@@H]2C)c1,x,x,-11.6,x,x
COCCN1C(=O)c2ccc(C(=O)NCc3cccnc3)cc2C1=O,-1.4,-3.2,4.5,1,12.4
O=C(Nc1cc(C(F)(F)F)ccc1N1CCOCC1)C1Cc2ccccc2CN1C(=O)c1ccco1 (stereo unspecified),13.9,-3.1,-7.1,1,x
O=C(NCCc1ccccc1F)C(=O)Nc1nccs1,-0.5,-1.0,9.9,1,-1.2
Cc1cc(NC(=O)c2ccccc2)nc2c1c(=O)oc1ccccc12,3.3,0.0,-2.2,1,x
O=C(Nc1ccc2nsnc2c1)c1ccc2c(c1)OCO2,49.8,70.5*,47.5,0.3,52.4*
Cc1cccc(-n2ncc3c(Nc4ccc(F)cc4)ncnc32)c1,-3.6,-1.8,11.2,1,x
SMILES,PPC-1+TRAIL kill,FLuc inhib CS,C8 TRAIL sens,FLuc act counter,PPC1 cytotox
CCOC(=O)/C=C/C(=O)N1CCc2ccccc21,15.9,18.7,-10.1,0.8,x
COc1ccc2[nH]c(C(=O)O)c(CCC(=O)O)c2c1,1.1,0.4,-9.1,1,13.9
CC(C)[C@@H](CO)NC(=O)c1ccc2c3n(nc2c1)-c1ccccc1CO3,71.5*,x,71.1*,x,68.9*
Cc1oc2c(c1C(=O)NCc1cccnc1)C(=O)c1ccccc1C2=O,95.2*,-5.8,x,1.1,94.4*
N/C(=N\OC(=O)c1ccc(Cl)cc1Cl)c1ccccn1,89.7*,95.2*,90.4*,0,89.3*
CCOc1ccc(OCC(=O)Nc2nccs2)cc1,47.1,83.2*,65.6*,0.2,51.5*
Cc1ccc(C(=O)CN2C(=O)c3ccccc3S2(=O)=O)cc1,45.1,x,29.3,x,45.7
COc1ccc(-n2cnnc2SCC(=O)c2cc(C)n(Cc3cccs3)c2C)cc1,3.4,-2.4,9.1,1,2.1
COc1ccc(CNC(=O)N2CCN(C(=O)c3ccccc3)CC2)cc1,x,x,5.4,x,x
